Measurements published in ChEMBL document CHEMBL3351863, “Optimization of 2-phenyl-pyrimidine-4-carboxamides towards potent, orally bioavailable and selective P2Y(12) antagonists for inhibition of platelet aggregation” (Bioorg Med Chem Lett, 2014).

How the values were obtained:
P2Y purinoceptor 12 = P2Y purinoceptor 12 (Homo sapiens, UniProt Q9H244); assay: Displacement of [3H]-2-methyl-thio-adenosine 5'-diphosphate from human recombinant P2Y12 expressed in CHO cell membranes by scintillation counting method
P2Y purinoceptor 12, sequence (Q9H244 whole entry): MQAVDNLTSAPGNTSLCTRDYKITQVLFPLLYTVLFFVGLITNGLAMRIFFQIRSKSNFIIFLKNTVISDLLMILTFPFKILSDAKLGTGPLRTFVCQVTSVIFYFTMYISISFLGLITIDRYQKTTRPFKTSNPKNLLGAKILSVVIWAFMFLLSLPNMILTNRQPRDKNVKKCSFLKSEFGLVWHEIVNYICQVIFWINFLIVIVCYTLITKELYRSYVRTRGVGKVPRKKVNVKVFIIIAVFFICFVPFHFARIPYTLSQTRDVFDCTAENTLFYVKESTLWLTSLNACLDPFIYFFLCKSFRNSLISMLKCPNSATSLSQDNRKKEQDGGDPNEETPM
Outline: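 CHO cells expressing recombinant P2Y₁₂ receptors, incubated with tritium-labeled 2-methyl-thio-adenosine 5'-diphosphate plus test compound; IC₅₀ from displacement curves, each point in triplicate; reference compound run with every compound set, and set re-analyzed if its IC₅₀ fell outside pre-set 95% confidence interval.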

Platelet [1] = assay: Inhibition of ADP-induced platelet aggregation in human platelet rich plasma assessed as remaining activity at 500 nM by in-vitro light transmission aggregometry assay; format: functional
Outline: (§1)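 Light transmission aggregometry in human platelet-rich plasma; compound incubated, aggregation triggered with 3 µM ADP; remaining activity (RA) recorded at a single compound level (1000, 500 or 100 nM).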

Platelet [2] = assay: Inhibition of ADP-induced platelet aggregation in human platelet rich plasma assessed as remaining activity at 1000 nM by in-vitro light transmission aggregometry assay; format: functional; outline: as §1
[3] = Solubility in neutral pH; format: physicochemical
[4] = Solubility in basic pH; format: physicochemical
Cytochrome P450 3A4 [5] = molecular target: T1, Cytochrome P450 3A4 (Homo sapiens, UniProt P08684); assay: Inhibition of CYP3A4 in human liver microsomes assessed as reduction in midazolam 1'-hydroxylation; format: ADME
T1 sequence (P08684 whole entry): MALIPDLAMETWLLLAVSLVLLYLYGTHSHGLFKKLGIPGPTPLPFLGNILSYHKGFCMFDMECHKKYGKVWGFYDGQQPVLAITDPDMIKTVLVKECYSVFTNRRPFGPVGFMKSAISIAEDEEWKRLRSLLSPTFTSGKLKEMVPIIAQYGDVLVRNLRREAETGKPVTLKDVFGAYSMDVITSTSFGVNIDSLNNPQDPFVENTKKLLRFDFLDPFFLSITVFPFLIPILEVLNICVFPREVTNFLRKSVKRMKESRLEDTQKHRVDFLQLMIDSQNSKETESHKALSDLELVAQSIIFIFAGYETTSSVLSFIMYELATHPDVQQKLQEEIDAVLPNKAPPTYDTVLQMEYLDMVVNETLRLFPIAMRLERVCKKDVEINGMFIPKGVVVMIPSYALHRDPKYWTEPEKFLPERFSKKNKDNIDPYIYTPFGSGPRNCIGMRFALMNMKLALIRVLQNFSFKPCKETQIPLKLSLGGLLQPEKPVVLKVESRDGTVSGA

Cytochrome P450 3A4 [6] = molecular target: T1, Cytochrome P450 3A4; assay: Inhibition of CYP3A4 in human liver microsomes assessed as reduction in testosterone 6beta-hydroxylation; format: ADME
Cytochrome P450 2D6 = Cytochrome P450 2D6 (Homo sapiens, UniProt P10635); assay: Inhibition of CYP2D6 in human liver microsomes assessed as reduction in dextromethorphan-O demethylation; format: ADME
Cytochrome P450 2D6, sequence (P10635 whole entry): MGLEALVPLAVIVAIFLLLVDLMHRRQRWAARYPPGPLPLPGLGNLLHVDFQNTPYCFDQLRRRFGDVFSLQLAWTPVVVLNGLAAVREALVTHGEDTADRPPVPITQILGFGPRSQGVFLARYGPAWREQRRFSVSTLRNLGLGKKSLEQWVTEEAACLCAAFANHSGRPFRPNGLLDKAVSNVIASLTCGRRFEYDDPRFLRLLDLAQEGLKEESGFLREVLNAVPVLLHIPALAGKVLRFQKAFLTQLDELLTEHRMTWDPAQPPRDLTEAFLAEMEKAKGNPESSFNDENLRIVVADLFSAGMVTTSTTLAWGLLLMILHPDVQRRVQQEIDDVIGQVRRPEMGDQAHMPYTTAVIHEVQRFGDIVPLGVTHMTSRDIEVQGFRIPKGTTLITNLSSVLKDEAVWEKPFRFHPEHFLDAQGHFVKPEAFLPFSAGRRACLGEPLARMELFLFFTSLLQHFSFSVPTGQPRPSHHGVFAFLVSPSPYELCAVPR

Cytochrome P450 2C9 = Cytochrome P450 2C9 (Homo sapiens, UniProt P11712); assay: Inhibition of CYP2C9 in human liver microsomes assessed as reduction in diclofenac 4'-hydroxylation; format: ADME
Cytochrome P450 2C9, sequence (P11712 whole entry): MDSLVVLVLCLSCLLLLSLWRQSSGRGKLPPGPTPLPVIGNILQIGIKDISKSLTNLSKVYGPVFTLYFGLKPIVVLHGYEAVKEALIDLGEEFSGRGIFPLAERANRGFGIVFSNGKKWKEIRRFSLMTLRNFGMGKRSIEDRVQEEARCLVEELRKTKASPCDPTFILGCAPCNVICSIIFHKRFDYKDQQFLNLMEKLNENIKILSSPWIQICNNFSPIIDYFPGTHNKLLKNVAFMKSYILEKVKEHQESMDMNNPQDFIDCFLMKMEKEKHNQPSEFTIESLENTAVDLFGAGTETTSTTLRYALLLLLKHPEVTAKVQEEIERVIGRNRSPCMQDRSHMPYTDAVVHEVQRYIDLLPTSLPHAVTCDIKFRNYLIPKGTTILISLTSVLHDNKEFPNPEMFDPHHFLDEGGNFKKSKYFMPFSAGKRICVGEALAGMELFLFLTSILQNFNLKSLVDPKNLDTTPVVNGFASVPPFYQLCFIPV

Liver microsome [7] = assay: Metabolic stability assay in human liver microsomes assessed as parent drug disappearance at 1 uM after 20 mins by HPLC and mass spectrometry method; format: ADME
Liver microsome [8] = assay: Metabolic stability assay in rat liver microsomes assessed as parent drug disappearance at 1 uM after 20 mins by HPLC and mass spectrometry method; format: ADME
[9] = molecular target: Voltage-gated inwardly rectifying potassium channel KCNH2 (Homo sapiens, UniProt Q12809); assay: Inhibition of human ERG expressed in HEK cells by patch-clamp assay; format: cell-based; settings: hek293
Voltage-gated inwardly rectifying potassium channel KCNH2, sequence (Q12809 whole entry): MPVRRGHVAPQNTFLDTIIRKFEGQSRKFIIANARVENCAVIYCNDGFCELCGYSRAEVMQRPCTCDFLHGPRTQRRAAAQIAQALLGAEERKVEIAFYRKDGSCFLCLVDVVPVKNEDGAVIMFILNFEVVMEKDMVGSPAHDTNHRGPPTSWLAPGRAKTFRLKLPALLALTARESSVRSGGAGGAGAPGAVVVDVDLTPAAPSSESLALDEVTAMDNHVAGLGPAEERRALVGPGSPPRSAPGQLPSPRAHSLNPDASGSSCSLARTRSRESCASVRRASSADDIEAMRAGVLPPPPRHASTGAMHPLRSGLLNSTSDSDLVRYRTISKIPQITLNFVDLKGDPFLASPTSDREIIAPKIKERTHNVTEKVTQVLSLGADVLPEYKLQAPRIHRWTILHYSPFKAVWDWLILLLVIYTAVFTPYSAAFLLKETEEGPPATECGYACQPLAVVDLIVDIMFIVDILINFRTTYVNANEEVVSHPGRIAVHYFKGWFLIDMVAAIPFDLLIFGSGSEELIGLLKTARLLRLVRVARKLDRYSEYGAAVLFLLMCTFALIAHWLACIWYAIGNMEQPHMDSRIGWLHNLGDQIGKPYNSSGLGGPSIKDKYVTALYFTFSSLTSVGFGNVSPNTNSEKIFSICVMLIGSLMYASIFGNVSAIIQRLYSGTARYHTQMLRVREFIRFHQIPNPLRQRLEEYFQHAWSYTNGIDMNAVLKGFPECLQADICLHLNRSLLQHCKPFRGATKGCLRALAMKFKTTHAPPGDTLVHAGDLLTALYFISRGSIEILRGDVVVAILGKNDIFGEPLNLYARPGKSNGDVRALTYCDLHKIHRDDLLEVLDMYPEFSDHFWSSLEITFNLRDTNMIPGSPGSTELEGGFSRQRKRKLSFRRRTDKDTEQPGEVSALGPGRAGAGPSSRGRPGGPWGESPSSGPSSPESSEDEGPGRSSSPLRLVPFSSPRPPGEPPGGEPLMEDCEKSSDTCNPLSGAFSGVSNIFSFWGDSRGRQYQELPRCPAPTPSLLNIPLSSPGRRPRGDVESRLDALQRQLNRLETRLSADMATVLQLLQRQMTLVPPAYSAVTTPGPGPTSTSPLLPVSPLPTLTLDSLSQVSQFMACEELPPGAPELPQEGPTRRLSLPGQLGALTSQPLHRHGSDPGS

Platelet [10] = assay: Inhibition of ADP-induced platelet aggregation in human platelet rich plasma assessed as remaining activity at 100 nM by in-vitro light transmission aggregometry assay; format: functional; outline: as §1
Platelet [11] = assay: Inhibition of ADP-induced platelet aggregation in human platelet rich plasma by in-vitro light transmission aggregometry assay; format: functional
Outline: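 Human platelet-rich plasma incubated with compound, aggregation induced by 3 µM ADP and read by light transmission aggregometry; IC₅₀ derived from concentration–response curve.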

[12] = Potency shift, ratio of IC50 for inhibition of ADP-induced platelet aggregation in human platelet rich plasma to IC50 for displacement of [3H]-2-methyl-thio-adenosine 5'-diphosphate from human recombinant P2Y12 expressed in CHO cell membranes

Row | Compound | IC50 (P2Y purinoceptor 12) [nM] | solubility [3] | solubility [4] | inhibition (INH) (Cytochrome P450 3A4 [5]) | inhibition (INH) (Cytochrome P450 3A4 [6]) | inhibition (INH) (Cytochrome P450 2D6) | inhibition (INH) (Cytochrome P450 2C9) | Stability (Liver microsome [7]) | Stability (Liver microsome [8]) | IC50 (Platelet [11]; Homo sapiens, Platelet, Plasma) [nM] | IC50 (Platelet [11]; platelet) [nM] | Activity (Platelet [1]) [%] | Activity (Platelet [2]) [%] | inhibition (INH) [9] | Activity (Platelet [10]) [%] | Ratio IC50 [12]
1 | CCOC(=O)N1CCN(C(=O)[C@H](CCC(=O)O)NC(=O)c2cc(NCc3ccccc3)nc(-c3ccccc3)n2)CC1 | 122 | soluble | soluble | Not Active | Not Active | Not Active | Not Active | Stable | Stable | – | – | >60 | >30 | Not Active | – | –
2 | CCOC(=O)N1CCN(C(=O)[C@H](CCC(=O)O)NC(=O)c2cc(NC(=O)C3CCCCC3)nc(-c3ccccc3)n2)CC1 | 219 | soluble | soluble | Not Active | Not Active | Not Active | Not Active | Stable | Stable | – | – | >60 | >30 | Not Active | – | –
3 | CCOC(=O)N1CCN(C(=O)[C@H](CCC(=O)O)NC(=O)c2cc(N3CC[C@@H](O)C3)nc(-c3ccccc3)n2)CC1 | 52 | soluble | soluble | Not Active | Not Active | Not Active | Not Active | Stable | Stable | 99 | – | <30 | – | Not Active | <70 | 1.9
4 | CCOC(=O)N1CCN(C(=O)[C@H](CCC(=O)O)NC(=O)c2cc(N3CCC(N)C3)nc(-c3ccccc3)n2)CC1 (stereo partly drawn) | 76 | soluble | soluble | Not Active | Not Active | Not Active | Not Active | Stable | Stable | 86 | – | <30 | – | Not Active | <70 | 1.1
5 | CCOC(=O)N1CCN(C(=O)[C@H](CCC(=O)O)NC(=O)c2cc(-c3ccccc3)nc(-c3ccccc3)n2)CC1 | 64 | soluble | soluble | Not Active | Not Active | Not Active | Not Active | Stable | Stable | – | – | >60 | >30 | Not Active | – | –
6 | CCOC(=O)N1CCN(C(=O)[C@H](CCC(=O)O)NC(=O)c2cc(C(C)(C)CO)nc(-c3ccccc3)n2)CC1 | 21 | soluble | soluble | Not Active | Not Active | Not Active | Not Active | Stable | Stable | 121 | – | <30 | – | Not Active | <70 | 5.8
7 | CCOC(=O)N1CCN(C(=O)[C@H](CCC(=O)O)NC(=O)c2cc([C@H]3C[C@@H]3CO)nc(-c3ccccc3)n2)CC1 (racemic) | 23 | soluble | soluble | Not Active | Not Active | Not Active | Not Active | Stable | Stable | 71 | – | <30 | – | Not Active | <70 | 3.1

Second part, led by results:

Row | IC50 (P2Y purinoceptor 12) [nM] | solubility [3] | solubility [4] | inhibition (INH) (Cytochrome P450 3A4 [5]) | inhibition (INH) (Cytochrome P450 3A4 [6]) | inhibition (INH) (Cytochrome P450 2D6) | inhibition (INH) (Cytochrome P450 2C9) | Stability (Liver microsome [7]) | Stability (Liver microsome [8]) | IC50 (Platelet [11]; Homo sapiens, Platelet, Plasma) [nM] | IC50 (Platelet [11]; platelet) [nM] | Compound | Activity (Platelet [1]) [%] | Activity (Platelet [2]) [%] | inhibition (INH) [9] | Activity (Platelet [10]) [%] | Ratio IC50 [12]
8 | 56 | soluble | soluble | Not Active | Not Active | Not Active | Not Active | Stable | Stable | 55 | – | CCOC(=O)N1CCN(C(=O)[C@H](CCC(=O)O)NC(=O)c2cc(NC(C)CO)nc(-c3ccccc3)n2)CC1 (stereo partly drawn) | <30 | – | Not Active | <70 | 0.98
9 | 198 | soluble | soluble | Not Active | Not Active | Not Active | Not Active | Stable | Stable | – | – | CCOC(=O)N1CCN(C(=O)[C@H](CCC(=O)O)NC(=O)c2cc(NCCC(=O)O)nc(-c3ccccc3)n2)CC1 | >60 | >30 | Not Active | – | –
10 | 46 | soluble | soluble | Not Active | Not Active | Not Active | Not Active | Stable | Stable | 68 | – | CCOC(=O)N1CCN(C(=O)[C@H](CCC(=O)O)NC(=O)c2cc(N3CC[C@H](O)C3)nc(-c3ccccc3)n2)CC1 | <30 | – | Not Active | <70 | 1.5
11 | 39 | soluble | soluble | Not Active | Not Active | Not Active | Not Active | Stable | Stable | – | 192 | CCOC(=O)N1CCN(C(=O)[C@H](CCC(=O)O)NC(=O)c2cc([C@H]3C[C@@H]3COC)nc(-c3ccccc3)n2)CC1 (racemic) | <30 | – | Not Active | <70 | 4.9
12 | 178 | soluble | soluble | Not Active | Not Active | Not Active | Not Active | Stable | Stable | – | – | CCOC(=O)N1CCN(C(=O)[C@H](CCC(=O)O)NC(=O)c2cc(NC(=O)c3ccccc3)nc(-c3ccccc3)n2)CC1 | >60 | >30 | Not Active | – | –
13 | 177 | soluble | soluble | Not Active | Not Active | Not Active | Not Active | Stable | Stable | – | – | CCOC(=O)N1CCN(C(=O)[C@H](CCC(=O)O)NC(=O)c2cc(Nc3ccccc3)nc(-c3ccccc3)n2)CC1 | >60 | >30 | Not Active | – | –
14 | – | soluble | soluble | Not Active | Not Active | Not Active | Not Active | Stable | Stable | – | – | CCOC(=O)N1CCN(C(=O)[C@H](CCC(=O)O)NC(=O)c2cc(-c3cn[nH]c3)nc(-c3ccccc3)n2)CC1 | >60 | >30 | Not Active | – | –
15 | 11 | soluble | soluble | Not Active | Not Active | Not Active | Not Active | Stable | Stable | – | – | CCOC(=O)N1CCN(C(=O)[C@H](CCC(=O)O)NC(=O)c2cc(-c3ccsc3)nc(-c3ccccc3)n2)CC1 | >60 | >30 | Not Active | – | –
